From PubChem BioAssay
Ecoli rRNA inh = reduced GFP signal of wild-type E. coli, primary screen, bacterial rRNA inhibitor project, GFP/RFP fluorescence, OD600, single point | GFP signal change (wild-type ribosome), % (test concentration not listed) | E. coli WT GFP vs humanized-ribosome RFP mutants, 24 h; active compounds read low; DMSO median 0, no signal -100 | AID 720706, 2013 | 350,000 tested, 1.6% active;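 active = significant combined selectivity score with lowered wild-type GFP, culture density cut under 30%, mutant RFP and density less affected; inactive = any of these conditions unmet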
Env fusion inh = inhibitors of HIV-1 Env-driven cell-cell fusion, primary screen, HeLa-JRFL effector, CEM21 target cells, luciferase; 360,000 tested, 1.1% active; inhibition, % at 12.3 µM;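 active = mean replicate inhibition score of at least 50 and every replicate individually at or above 50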;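 also: 0% = plate neutral controls and 100% = maraviroc near 300 nM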
F508del corr = F508del CFTR correction, initial screen, CFBE line, single point; CFBE cells, YFP halide quenching; stimulated with forskolin plus potentiator P3; % fluorescence drop versus neutral controls; activity (quench increase), % at 7.58 µM; 350,000 tested, 0.36% active;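 active = mean added fluorescence quench of at least 8% versus neutral control, with both replicates also reaching 8%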;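 also: cells transiently co-express mutant CFTR-F508del with the halide-sensitive YFP; corrector assay measuring rescue of mutant channel to the surface after 24 h compound exposure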
GSIS activator = GLuc luminescence reporter in INS-1E cells, primary screen for activators of glucose-dependent secretion of insulin | 370,000 tested, 0.61% active | activation, % at 16.6 µM | INS-1E GLuc reporter insulin secretion, 2-3 h;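 active = lowest replicate activation of at least 40%, so every replicate reaches that level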;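 also: 0% = median of neutral control wells and 100% = median of IBMX positive control wells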
Cneo AK release = Cryptococcus neoformans cell lysis inducers, primary screen, AK release luminescence, single concentration; C. neoformans lysis, adenylate kinase release luminescence, 4 h; normalised: neutral wells 0, clomiphene wells 100; lysis activity, % at 15 µM; 360,000 tested, 0.2% active;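 active = mean lysis activity across replicates of at least 80%, whatever share of replicates individually reach that level; inactive = mean lysis activity below 80%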
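Test system: log-phase Cryptococcus neoformans yeast cells. Input: 5 × 10^6 yeast cells/mL. Medium: fresh YPD growth medium. Doses: single dose. Incubation: static 4 h at 37 °C with compound, 1 h detection. Measured by: luminescent adenylate kinase detection reagent. Read-out: signal increase indicating cell lysis. Benchmarks: Clomiphene.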
miR122 inh = miR-122 Renilla sensor signal increase in Huh7, primary screen, miR-122 inhibitor project, cell-based, single point, plate reader; Huh7 miR-122 Renilla luciferase sensor, 48 h; neutral wells = 0, positive control = 100; activation (reporter increase), % at 12.5 µM; 340,000 tested, 0.3% active;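 active = mean replicate activation score at least 90 and every replicate individually at or above 90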;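 also: higher luciferase means less miR-122 activity so hits act as miR-122 inhibitors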
An asterisk follows results filed as active; ? = inconclusive; nt = no result shown; [ ] = dose if it differs, or a comment. A selection: hits, their analogues and other compounds. The true share with any hit is near 3.1%.

SMILES	Ecoli rRNA inh	Env fusion inh	F508del corr	GSIS activator	Cneo AK release	miR122 inh
CC(C)(C)OC(=O)NCCC(=O)N/N=C/c1ccc2ncccc2c1	-4	-5	nt	12	2	nt
C[C@H](CO)N1C[C@H](C)[C@@H](CN(C)C(=O)C2CCC2)Oc2cc(-c3ccccc3)ccc2S1(=O)=O	-10	17[16.7 µM]	-3	-11	nt	21[16.7 µM]
COC(=O)c1ccc2nc(-c3ccc(C)cc3)c(Cc3ccc(C)cc3)n2c1	-2	-24	-1	9	nt	nt
CSC1=C(C#N)C(c2ccc3c(c2)OCO3)C2=C(CCCC2=O)N1 (centres undefined)	nt	30	nt	nt	2	-3
Cc1ccc(-c2ccc3c(c2)O[C@@H](CN(C)Cc2ccccn2)[C@H](C)CN([C@@H](C)CO)S3(=O)=O)cc1	-17	3[16.7 µM]	3	-24	0	17[16.7 µM]
CCC(=O)Nc1ccc2c(c1)OC[C@H](C)N(CC1CCCCC1)C[C@H](C)[C@@H](OC)CN(C)C2=O	-3	87*[16.7 µM]	-1	-12	nt	-8[16.7 µM]
C[C@@H]1CN([C@@H](C)CO)C(=O)c2cc(C3=CCCCC3)cnc2O[C@@H]1CN(C)C(=O)Nc1ccc(F)cc1	-4	-14[16.7 µM]	0	-24	-2	6[16.7 µM]
C#CCOCCOCCOCCNc1nc(N2CCN(C(=O)CCCCCCCCCCNC(=O)[C@H](CCCCN)n3cc(CCO)nn3)CC2)nc(N2CCN(C(=O)CCCCCCCCCCNC(=O)[C@H](CCCCN)n3cc(CCCC(=O)O)nn3)CC2)n1	-40*	-21	-4	nt	5	4
Cc1cc(S(=O)(=O)N(Cc2ccc(F)cc2)CC2CCCO2)ccc1-n1cnnn1 (centres undefined)	-21*	nt	1	-17	0	88
COc1ccc(C(=O)Nc2ccc3c(c2)C(=O)N(C)C[C@@H](OC)[C@@H](C)CN[C@@H](C)CO3)cc1	0	-1[16.7 µM]	0	0	4	-9[16.7 µM]
O=C(NCCc1c[nH]c2ccccc12)Nc1ccccc1	nt	-16	nt	nt	-1	-3
CO[C@H]1CN(C)C(=O)c2ccc(NC(=O)C3CCCC3)cc2OC[C@H](C)N(CCC(F)(F)F)C[C@@H]1C	-3	nt	3	-17	nt	nt
CC(C)NC(=O)N(C)C[C@@H]1OCCCC[C@@H](C)Oc2ccc(NC(=O)c3ccccc3)cc2C(=O)N([C@H](C)CO)C[C@H]1C	-1	-107[16.7 µM]	2	-10	103*	-13[16.7 µM]
CC(C)n1nnnc1C1c2ccccc2C(=O)N1CCc1c[nH]c2ccccc12 (centres undefined)	-30*	-15	-3	-2	nt	nt
CC1(C)CC(=O)C2=C(C1)NC1=C(C(=O)c3ccccc31)C2c1ccccc1 (centres undefined)	-11	6	nt	nt	nt	nt
Cc1[nH]c2ccccc2c1/C=N/NC(=O)c1cccs1	-24*	-13	-2	-5	nt	nt
C[C@H]1CN([C@@H](C)CO)C(=O)c2c(c3ccccc3n2C)-c2ccccc2CO[C@H]1CN(C)Cc1cccnc1	-11	47[16.7 µM]	0	12	53	nt
Cc1cc(CSc2ccccc2)ccc1NC(=O)c1ccc(CN2CCOCC2)cc1	nt	68*	nt	-17	nt	nt
Cc1c(Cl)cccc1NC(=O)C1CC(=O)N(C2CCCC2)C1 (centres undefined)	1	nt	13*	35	2	-3
Cc1nc(Sc2ccccc2)c(C#N)c(C)c1[N+](=O)[O-]	-35*	-3	-2	-12	4	-1
C[C@H](CO)N1C[C@H](C)[C@@H](CN(C)C(=O)Nc2ccc(C(F)(F)F)cc2)Oc2ccc(NC(=O)CCCCCC(=O)Nc3ccccc3N)cc2C1=O	-3	nt	nt	6	nt	nt
C[C@H](CO)N1C[C@H](C)[C@H](CN(C)C(=O)N[C@H](C)c2ccccc2)OCc2ccccc2-c2c(n(C)c3ccccc23)C1=O	-7	75*	0	-6	0	-5
C[C@H]1CN([C@@H](C)CO)C(=O)c2cccc(NS(=O)(=O)c3ccc(F)cc3)c2O[C@@H]1CN(C)S(=O)(=O)c1ccc(Cl)cc1	-2	-42[16.7 µM]	-3	-4	1	-3[16.7 µM]
COc1cc(/C=N/NC(=O)C(C)n2nnc3ccccc32)ccc1O (centres undefined)	nt	nt	nt	53*	0	-2
COc1cc(/C=C2/SC(=S)N(Cc3ccccc3)C2=O)ccc1OCC(=O)O	-6	-12	3	-7	3	nt
SMILES	Ecoli rRNA inh	Env fusion inh	F508del corr	GSIS activator	Cneo AK release	miR122 inh
CN(C)c1cc[n+](/C(C(=S)Nc2ccc(SC(F)F)cc2)=C(/[O-])c2ccccc2)cc1	-19*	6	1	nt	1	2
CN(Cc1ccccc1F)C(=O)c1ccc(NC(=O)CC2SC(N3CCCCC3)=NC2=O)cc1 (centres undefined)	nt	nt	0	nt	2	13
CNC[C@@H]1OCCCC[C@H](C)Oc2ccc(NC(=O)Nc3ccccc3)cc2C(=O)N([C@@H](C)CO)C[C@@H]1C	1	-2[16.7 µM]	0	1	1	8[16.7 µM]
O=C(C[C@H]1C=C[C@@H](NC(=O)Nc2ccccc2F)[C@H](CO)O1)NCc1ccc(-c2ccccc2)cc1	-5	57*[16.7 µM]	-3	1	38	-4[16.7 µM]
Cc1ccc(S(=O)(=O)NC(C)(C)CSc2nnc(Nc3ccccc3)s2)cc1	nt	58*	nt	nt	2	?
C[C@H](CO)N1C[C@H](C)[C@H](CN(C)C(=O)c2ccccc2)OCCCC[C@H](C)Oc2ccc(NC(=O)Nc3ccc(C(F)(F)F)cc3)cc2C1=O	1	47[16.7 µM]	8	10	0	-14[16.7 µM]
CC1(Cc2ccc(C(F)(F)F)nc2)C(=O)Nc2cc(-c3ccccc3Cl)ccc21 (centres undefined)	-1	70*	1	nt	-2	5
C[C@@H]1CN([C@H](C)CO)C(=O)c2cc(NS(=O)(=O)c3ccc(Cl)cc3)ccc2O[C@H]1CN(C)S(=O)(=O)c1ccc(F)cc1	-4	32[16.7 µM]	-1	-4	101*	20[16.7 µM]
COc1cc(C(=O)Nc2ccc3c(c2)CCN3C(C)=O)cc(OC)c1OC	2	-74	12*	-1	nt	nt
Cc1nc2nc(C)c(CCC(=O)N3CCN(c4ccccn4)CC3)c(C)n2n1	nt	-5	nt	11	1	0
N#Cc1ccc(-c2ccc3c(c2)[C@H]2[C@H](CCN2C(=O)c2ccc(F)cc2)[C@H](CO)N3)cc1	-8	nt	0	0	-19	-15[16.7 µM]
O=[N+]([O-])c1ccccc1NCc1c(O)ccc2ccccc12	-22*	5	-1	8	1	nt
O=C(NN=Cc1ccc(F)cc1)c1ccccc1NS(=O)(=O)c1cccs1	-12	nt	3	9	2	36
C=CCNC(=S)N1CCc2c([nH]c3ccccc23)C1C (centres undefined)	-33*	-4	0	-22	-5	nt
Cc1ccc(C(=O)COC(=O)c2ccc(O)cc2)cc1	-27*	-95	3	14	nt	nt
COc1ccc(NC(=O)Nc2cccc3c2O[C@H](CN(C)S(=O)(=O)c2cn(C)cn2)[C@@H](C)CN([C@@H](C)CO)C3=O)cc1	3	-1[16.7 µM]	0	5	-6	7[16.7 µM]
COc1cccc(CN2CCC2(C)C(=O)Nc2cccc(Oc3ccccc3)c2)c1OC (centres undefined)	0	86*	-2	10	-1	-6
